Assay results published in ChEMBL document CHEMBL3112466, “Structure-activity relationship analysis of imidazoquinolines with Toll-like receptors 7 and 8 selectivity and enhanced cytokine induction” (J Med Chem, 2014).
Active and inactive are the calls of the source. No cut-off for these calls is given here.

Assays:
[1] = biological target: T1, TLR7 and TLR8 (Mus musculus) (UniProt P58681+P58682); experiment: Agonist activity at TLR7/TLR8 in C57BL/6 mouse BMDC assessed as induction of IL-12p40 production at 30 uM after 3 days by flow cytometric analysis; type: protein assay
Method in brief: (§1)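 BMDCs from femoral marrow of 6−8-week C57BL/6 mice; red cells lysed (0.83% NH₄Cl, 0.1% KHCO₃, 0.009% EDTA); 5 million cells per well cultured six days in complete RPMI with mouse GM-CSF 20 ng/mL. Stimulated with 30 μM compound for 3 days; supernatant cytokines quantified by flow cytometric bead array; measured in triplicate.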

[2] = biological target: T1, TLR7 and TLR8 (Mus musculus); experiment: Agonist activity at TLR7/TLR8 in C57BL/6 mouse BMDC assessed as induction of IL-1beta production at 30 uM after 3 days by flow cytometric analysis; type: protein assay; method in brief: as §1
[3] = biological target: T1, TLR7 and TLR8 (Mus musculus); experiment: Agonist activity at TLR7/TLR8 in C57BL/6 mouse BMDC assessed as induction of IL-10 production at 30 uM after 3 days by flow cytometric analysis; type: protein assay; method in brief: as §1
[4] = biological target: T1, TLR7 and TLR8 (Mus musculus); experiment: Agonist activity at TLR7/TLR8 in C57BL/6 mouse BMDC assessed as induction of TNF-alpha production at 30 uM after 3 days by flow cytometric analysis; type: protein assay; method in brief: as §1
Toll-like receptor 7 = biological target: T2, Toll-like receptor 7 (Homo sapiens, UniProt Q9NYK1); experiment: Agonist activity at human TLR-7 expressed in HEK293 cells after 24 hrs by SEAP reporter gene assay; type: cell-based
T2 sequence (Q9NYK1 whole entry): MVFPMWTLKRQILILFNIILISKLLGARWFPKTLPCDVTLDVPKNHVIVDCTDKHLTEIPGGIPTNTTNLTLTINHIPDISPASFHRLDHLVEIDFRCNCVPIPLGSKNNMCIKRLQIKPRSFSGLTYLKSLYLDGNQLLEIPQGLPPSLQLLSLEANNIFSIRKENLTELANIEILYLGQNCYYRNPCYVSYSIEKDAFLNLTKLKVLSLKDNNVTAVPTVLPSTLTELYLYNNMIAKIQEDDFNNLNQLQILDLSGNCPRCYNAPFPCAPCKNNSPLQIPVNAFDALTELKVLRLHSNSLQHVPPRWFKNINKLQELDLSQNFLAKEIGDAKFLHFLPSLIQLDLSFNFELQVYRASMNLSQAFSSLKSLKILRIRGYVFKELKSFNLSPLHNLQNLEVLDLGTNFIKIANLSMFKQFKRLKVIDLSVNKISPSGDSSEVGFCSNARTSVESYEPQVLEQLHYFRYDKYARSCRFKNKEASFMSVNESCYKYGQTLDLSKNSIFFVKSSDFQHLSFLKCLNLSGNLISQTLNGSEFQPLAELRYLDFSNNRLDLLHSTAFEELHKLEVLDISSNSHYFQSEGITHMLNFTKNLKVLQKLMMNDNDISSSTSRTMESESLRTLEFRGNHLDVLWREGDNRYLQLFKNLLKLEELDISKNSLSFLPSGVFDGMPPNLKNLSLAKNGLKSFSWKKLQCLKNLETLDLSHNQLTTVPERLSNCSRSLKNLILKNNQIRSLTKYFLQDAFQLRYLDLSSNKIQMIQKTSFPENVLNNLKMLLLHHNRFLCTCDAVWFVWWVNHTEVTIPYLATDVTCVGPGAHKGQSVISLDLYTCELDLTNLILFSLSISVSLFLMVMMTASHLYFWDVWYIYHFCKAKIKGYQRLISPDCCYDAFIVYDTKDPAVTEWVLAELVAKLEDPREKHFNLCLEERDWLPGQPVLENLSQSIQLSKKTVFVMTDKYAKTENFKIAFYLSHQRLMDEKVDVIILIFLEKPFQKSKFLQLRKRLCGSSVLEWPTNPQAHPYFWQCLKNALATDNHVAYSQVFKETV

Toll-like receptor 8 = biological target: T3, Toll-like receptor 8 (Homo sapiens, UniProt Q9NR97); experiment: Agonist activity at human TLR-8 expressed in HEK293 cells after 24 hrs by SEAP reporter gene assay; type: cell-based
T3 sequence (Q9NR97 whole entry): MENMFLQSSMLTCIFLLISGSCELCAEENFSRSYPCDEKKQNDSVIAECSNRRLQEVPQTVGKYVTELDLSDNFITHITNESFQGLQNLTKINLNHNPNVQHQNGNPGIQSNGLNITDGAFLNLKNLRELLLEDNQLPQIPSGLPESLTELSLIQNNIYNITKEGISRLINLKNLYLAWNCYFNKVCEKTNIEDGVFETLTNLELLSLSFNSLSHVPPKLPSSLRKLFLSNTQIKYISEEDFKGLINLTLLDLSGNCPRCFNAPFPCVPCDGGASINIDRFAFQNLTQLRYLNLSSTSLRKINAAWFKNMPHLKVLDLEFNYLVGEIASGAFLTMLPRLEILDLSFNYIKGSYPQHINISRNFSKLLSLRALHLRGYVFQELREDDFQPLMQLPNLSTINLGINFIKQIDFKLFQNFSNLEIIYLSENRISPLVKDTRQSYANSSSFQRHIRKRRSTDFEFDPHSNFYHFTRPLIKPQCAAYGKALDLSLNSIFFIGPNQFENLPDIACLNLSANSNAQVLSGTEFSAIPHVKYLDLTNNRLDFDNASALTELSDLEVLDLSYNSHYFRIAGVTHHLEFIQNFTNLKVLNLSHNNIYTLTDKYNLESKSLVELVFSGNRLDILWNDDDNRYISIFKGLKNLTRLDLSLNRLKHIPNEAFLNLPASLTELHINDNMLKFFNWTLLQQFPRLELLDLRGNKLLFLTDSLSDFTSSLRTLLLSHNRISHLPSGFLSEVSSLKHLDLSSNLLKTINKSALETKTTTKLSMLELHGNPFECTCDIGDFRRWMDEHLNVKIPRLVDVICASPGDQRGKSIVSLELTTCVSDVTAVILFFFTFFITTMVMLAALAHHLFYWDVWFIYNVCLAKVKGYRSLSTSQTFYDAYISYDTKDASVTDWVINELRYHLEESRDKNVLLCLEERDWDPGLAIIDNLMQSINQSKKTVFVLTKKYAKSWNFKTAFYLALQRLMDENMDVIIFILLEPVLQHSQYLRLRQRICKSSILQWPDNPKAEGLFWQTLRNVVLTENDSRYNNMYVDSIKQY
Method in brief: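 HEK-293 cells transfected with human TLR-7 or TLR-8 plus NF-κB-inducible SEAP reporter; stimulated with 30 μM compound in DMEM/10% FBS for 24 h. Supernatant incubated with Quanti-blue substrate 1 h at 37 °C; SEAP read as absorbance at 650 nm.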

[5] = biological target: T4, TLR7 and TLR8 (Homo sapiens) (UniProt Q9NYK1+Q9NR97); experiment: Agonist activity at TLR7/TLR8 in human PBMC assessed as induction of TNF-alpha production at 22.5 uM after 24 hrs by flow cytometric analysis; type: protein assay
Method in brief: (§2)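 PBMCs isolated by Ficoll from three independent donors, plated in triplicate at 5 × 10⁵ cells per well, exposed to 22.5 μM compound for 24 h. Medium assayed for TNF-α and IFN-γ by flow cytometric bead array, IFN-α by ELISA.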

[6] = biological target: T4, TLR7 and TLR8 (Homo sapiens); experiment: Agonist activity at TLR7/TLR8 in human PBMC assessed as induction of IFN-alpha production at 22.5 uM after 24 hrs by ELISA; type: protein assay; method in brief: as §2
[7] = biological target: T4, TLR7 and TLR8 (Homo sapiens); experiment: Agonist activity at TLR7/TLR8 in human PBMC assessed as induction of IFN-gamma production at 22.5 uM after 24 hrs by flow cytometric analysis; type: protein assay; method in brief: as §2

T1 sequence (P58681 whole entry, looked up): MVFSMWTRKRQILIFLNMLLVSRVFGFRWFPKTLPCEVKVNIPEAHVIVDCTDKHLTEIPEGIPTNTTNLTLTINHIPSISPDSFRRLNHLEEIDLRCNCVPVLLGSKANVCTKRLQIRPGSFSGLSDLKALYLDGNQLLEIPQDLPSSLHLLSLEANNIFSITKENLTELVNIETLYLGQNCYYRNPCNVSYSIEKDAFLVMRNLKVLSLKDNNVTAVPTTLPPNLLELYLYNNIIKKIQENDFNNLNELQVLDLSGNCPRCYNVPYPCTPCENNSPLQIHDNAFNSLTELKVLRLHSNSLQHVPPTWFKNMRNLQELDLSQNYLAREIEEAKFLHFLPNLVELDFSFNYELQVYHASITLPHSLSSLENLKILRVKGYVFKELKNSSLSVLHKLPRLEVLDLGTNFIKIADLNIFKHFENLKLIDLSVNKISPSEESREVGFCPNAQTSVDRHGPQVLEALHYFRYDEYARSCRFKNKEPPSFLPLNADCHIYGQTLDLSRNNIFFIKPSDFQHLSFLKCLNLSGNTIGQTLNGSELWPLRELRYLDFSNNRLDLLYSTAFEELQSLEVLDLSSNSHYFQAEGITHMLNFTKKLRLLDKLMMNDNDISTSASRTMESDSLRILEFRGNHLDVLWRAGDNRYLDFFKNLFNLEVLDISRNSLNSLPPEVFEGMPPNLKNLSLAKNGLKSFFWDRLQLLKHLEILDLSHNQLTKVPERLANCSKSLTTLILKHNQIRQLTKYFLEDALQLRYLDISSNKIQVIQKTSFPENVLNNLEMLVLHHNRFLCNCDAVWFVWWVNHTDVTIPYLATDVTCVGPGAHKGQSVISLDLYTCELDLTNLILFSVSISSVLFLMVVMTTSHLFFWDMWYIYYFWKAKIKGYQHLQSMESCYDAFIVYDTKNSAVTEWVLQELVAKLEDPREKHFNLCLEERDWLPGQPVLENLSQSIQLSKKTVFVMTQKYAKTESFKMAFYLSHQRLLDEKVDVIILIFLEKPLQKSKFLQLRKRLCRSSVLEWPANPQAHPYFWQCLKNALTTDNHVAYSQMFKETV
T1 sequence (P58682 whole entry, looked up): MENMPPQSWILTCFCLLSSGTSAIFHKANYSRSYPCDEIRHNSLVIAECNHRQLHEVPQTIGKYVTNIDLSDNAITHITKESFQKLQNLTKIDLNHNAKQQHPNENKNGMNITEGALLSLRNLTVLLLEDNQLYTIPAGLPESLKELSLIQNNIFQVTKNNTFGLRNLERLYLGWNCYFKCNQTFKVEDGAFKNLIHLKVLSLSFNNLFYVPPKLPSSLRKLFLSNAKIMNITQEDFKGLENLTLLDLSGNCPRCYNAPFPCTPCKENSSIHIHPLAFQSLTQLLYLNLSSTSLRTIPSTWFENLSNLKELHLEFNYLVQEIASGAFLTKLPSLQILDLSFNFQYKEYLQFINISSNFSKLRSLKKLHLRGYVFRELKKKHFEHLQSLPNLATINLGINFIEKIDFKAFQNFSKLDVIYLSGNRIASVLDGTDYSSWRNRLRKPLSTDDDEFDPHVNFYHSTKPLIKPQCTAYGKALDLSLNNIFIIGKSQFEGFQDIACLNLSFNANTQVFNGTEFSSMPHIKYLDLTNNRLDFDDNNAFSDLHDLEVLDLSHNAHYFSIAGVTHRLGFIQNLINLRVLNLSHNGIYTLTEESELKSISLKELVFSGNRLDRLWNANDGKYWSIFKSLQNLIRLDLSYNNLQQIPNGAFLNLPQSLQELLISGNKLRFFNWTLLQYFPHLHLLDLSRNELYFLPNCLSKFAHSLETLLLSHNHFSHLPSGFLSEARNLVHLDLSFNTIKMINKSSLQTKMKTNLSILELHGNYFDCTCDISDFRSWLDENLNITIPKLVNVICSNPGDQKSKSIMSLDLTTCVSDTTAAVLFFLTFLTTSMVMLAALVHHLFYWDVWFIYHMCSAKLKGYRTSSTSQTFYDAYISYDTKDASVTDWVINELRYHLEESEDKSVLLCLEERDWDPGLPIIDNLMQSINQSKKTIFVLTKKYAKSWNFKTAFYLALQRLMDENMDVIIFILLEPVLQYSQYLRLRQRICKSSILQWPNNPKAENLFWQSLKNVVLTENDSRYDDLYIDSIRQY

Row | SMILES | Activity [1] | Activity [2] | Activity [3] | Activity [4] | EC50 (Toll-like receptor 7; read-out: EC50) | EC50 (Toll-like receptor 8) | Activity [5] | Activity [6] | Activity [7] | EC50 (Toll-like receptor 7; hek293)
1 | CCCCc1nc2c(N)nc3cc(C(=O)OC)ccc3c2n1CC(C)(C)O | 393 pg/mL | 108 pg/mL | 24 pg/mL | 1100 pg/mL | 1.5 µM | – | – | – | – | –
2 | CCCCc1nc2c(N)nc3cc(C(=O)OC)ccc3c2n1CCOCc1ccccc1 | 136 pg/mL | 104 pg/mL | 25 pg/mL | 2240 pg/mL | – | – | – | – | – | –
3 | CCCCc1nc2c(N)nc3cc(C(=O)OC)ccc3c2n1CCO | 290 pg/mL | 109 pg/mL | 18 pg/mL | 1210 pg/mL | – | – | – | – | – | –
4 | CCCc1nc2c(N)nc3cc(C(=O)OC)ccc3c2n1CC(C)(C)O | 365 pg/mL | 33 pg/mL | 23 pg/mL | 1170 pg/mL | – | Not Active | – | – | – | –
5 | CCCCc1nc2c(N)nc3cc(C(=O)OC)ccc3c2n1CCOC | 267 pg/mL | 484 pg/mL | 22 pg/mL | 1370 pg/mL | – | Not Active | – | – | – | –
6 | CCc1nc2c(N)nc3cc(C(=O)OC)ccc3c2n1CC(C)(C)O | 78 pg/mL | 11 pg/mL | 24 pg/mL | 1170 pg/mL | – | Not Active | – | – | – | –
7 | CCCCc1nc2c(N)nc3cc(C(=O)OC)ccc3c2n1C[C@H](C)O | 597 pg/mL | 301 pg/mL | 25 pg/mL | 1190 pg/mL | – | – | Active | Active | Active | –
8 | CC(C)Cn1cnc2c(N)nc3ccccc3c21 [IMIQUIMOD] | 133 pg/mL | 19 pg/mL | 17 pg/mL | 308 pg/mL | 10.7 µM | Not Active | – | – | – | –
9 | CCOCc1nc2c(N)nc3ccccc3c2n1CC(C)(C)O | 236 pg/mL | 16 pg/mL | 49 pg/mL | 1740 pg/mL | – | – | Active | – | – | –
10 | COC(=O)c1ccc2c(c1)nc(N)c1nc(C)n(CC(C)(C)O)c12 | 73 pg/mL | 13 pg/mL | 27 pg/mL | 819 pg/mL | – | Not Active | – | – | – | –
11 | CCCCc1nc2c(N)nc3cc(C(=O)OC)ccc3c2n1CC(C)O (racemic) | 533 pg/mL | 275 pg/mL | 22 pg/mL | 1200 pg/mL | – | – | Active | Active | Active | –
12 | COC(=O)c1ccc2c(c1)nc(N)c1ncn(CC(C)(C)O)c12 | 8 pg/mL | 6 pg/mL | 9 pg/mL | 40 pg/mL | – | Not Active | – | – | – | Not Active
13 | COC(=O)c1ccc2c(c1)nc(N)c1nc(Cc3ccccc3)n(CC(C)(C)O)c12 | 500 pg/mL | 60 pg/mL | 15 pg/mL | 971 pg/mL | – | Not Active | – | – | – | –
14 | CCCCCc1nc2c(N)nc3cc(C(=O)OC)ccc3c2n1CC(C)(C)O | 312 pg/mL | 1010 pg/mL | 37 pg/mL | 1810 pg/mL | – | – | Active | Active | Active | –
15 | CCCCc1nc2c(N)nc3cc(C(=O)OC)ccc3c2n1C[C@@H](C)O | 416 pg/mL | 157 pg/mL | 20 pg/mL | 1160 pg/mL | – | – | Active | Active | Active | –
